Experimental data as given in PubChem BioAssay AID488769 (The Scripps Research Institute Molecular Screening Center, 2010).

Biological target: Nuclear receptor subfamily 5 group A member 2 (Homo sapiens) (UniProt O00482)
Experiment: lowering haptoglobin, SAA1, SAA4 transcripts – cell-based, quantitative PCR, fluorescence (AID 488769)
Details: Huh7 cytokine-induced target gene mRNA, TaqMan qPCR, 18 h, at 10 µM, active compounds read high;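 active means compounds cutting cytokine-driven expression of at least one of three liver inflammation genes by over 25%; inactive means the rest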
Method in brief: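 Assay system – Huh7 cells with endogenous LRH-1 expression · Control set – DMSO vehicle · Times – 18 h compound exposure, then 3 h cytokine stimulation · Reagent – IL-1β and IL-6, 3 nM · Compound – single test concentration of 10 µM, DMSO as vehicle · Repeats – triplicate qPCR measurements per sample · Technique – TaqMan qPCR of target mRNAs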

Measured: inhibition

Chain of Nuclear receptor subfamily 5 group A member 2 (Homo sapiens) (O00482 whole entry, looked up): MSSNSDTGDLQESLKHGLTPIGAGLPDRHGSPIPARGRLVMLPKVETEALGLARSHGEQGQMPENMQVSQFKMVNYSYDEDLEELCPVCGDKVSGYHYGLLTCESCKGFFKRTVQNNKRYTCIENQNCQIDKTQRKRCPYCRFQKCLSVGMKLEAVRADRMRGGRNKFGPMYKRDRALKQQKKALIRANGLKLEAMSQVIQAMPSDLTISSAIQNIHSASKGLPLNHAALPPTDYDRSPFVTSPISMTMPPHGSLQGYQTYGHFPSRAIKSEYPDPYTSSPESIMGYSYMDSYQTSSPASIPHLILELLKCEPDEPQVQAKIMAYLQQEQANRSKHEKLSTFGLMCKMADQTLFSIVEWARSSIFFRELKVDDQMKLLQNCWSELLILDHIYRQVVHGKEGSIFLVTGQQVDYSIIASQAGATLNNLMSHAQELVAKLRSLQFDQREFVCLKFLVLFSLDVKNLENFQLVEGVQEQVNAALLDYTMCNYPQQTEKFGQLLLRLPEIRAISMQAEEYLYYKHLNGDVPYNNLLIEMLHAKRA

O=c1cc(N2CCN(c3cccc(Cl)c3)CC2)[nH]c(=O)n1C1CCCCC1
active: Haptoglobin 88% | SAA1 91% | SAA4 55%

O=c1cc(N2CCN(c3cccc(C(F)(F)F)c3)CC2)[nH]c(=O)n1C1CCCCC1
active: Haptoglobin 86% | SAA1 93% | SAA4 55%
